The whole screen tested about 310,000 compounds, of which about 1,500 (0.48%) were called active.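 How the source made its calls: active means B-score above 5 SD of library B-scores, and initial fluorescence ratio not above library mean plus 5 SD; inactive means the rest.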 This excerpt belongs to a sample that is enriched for actives.
molecular target: Short transient receptor potential channel 4 (Mus musculus) (UniProt Q9QUQ5); assay: TRPC4 cation channel opening, calcium rise – Fluo4 calcium, HEK293 TRPC4beta/mu-opioid cells, primary screen (AID 2237); details: Fluo4 calcium fluorescence, at 10 µM; stronger effect = higher value;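 on B-score: positive B-score marks a calcium rise read as TRPC4 activation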
Sequence (Q9QUQ5 whole entry, looked up): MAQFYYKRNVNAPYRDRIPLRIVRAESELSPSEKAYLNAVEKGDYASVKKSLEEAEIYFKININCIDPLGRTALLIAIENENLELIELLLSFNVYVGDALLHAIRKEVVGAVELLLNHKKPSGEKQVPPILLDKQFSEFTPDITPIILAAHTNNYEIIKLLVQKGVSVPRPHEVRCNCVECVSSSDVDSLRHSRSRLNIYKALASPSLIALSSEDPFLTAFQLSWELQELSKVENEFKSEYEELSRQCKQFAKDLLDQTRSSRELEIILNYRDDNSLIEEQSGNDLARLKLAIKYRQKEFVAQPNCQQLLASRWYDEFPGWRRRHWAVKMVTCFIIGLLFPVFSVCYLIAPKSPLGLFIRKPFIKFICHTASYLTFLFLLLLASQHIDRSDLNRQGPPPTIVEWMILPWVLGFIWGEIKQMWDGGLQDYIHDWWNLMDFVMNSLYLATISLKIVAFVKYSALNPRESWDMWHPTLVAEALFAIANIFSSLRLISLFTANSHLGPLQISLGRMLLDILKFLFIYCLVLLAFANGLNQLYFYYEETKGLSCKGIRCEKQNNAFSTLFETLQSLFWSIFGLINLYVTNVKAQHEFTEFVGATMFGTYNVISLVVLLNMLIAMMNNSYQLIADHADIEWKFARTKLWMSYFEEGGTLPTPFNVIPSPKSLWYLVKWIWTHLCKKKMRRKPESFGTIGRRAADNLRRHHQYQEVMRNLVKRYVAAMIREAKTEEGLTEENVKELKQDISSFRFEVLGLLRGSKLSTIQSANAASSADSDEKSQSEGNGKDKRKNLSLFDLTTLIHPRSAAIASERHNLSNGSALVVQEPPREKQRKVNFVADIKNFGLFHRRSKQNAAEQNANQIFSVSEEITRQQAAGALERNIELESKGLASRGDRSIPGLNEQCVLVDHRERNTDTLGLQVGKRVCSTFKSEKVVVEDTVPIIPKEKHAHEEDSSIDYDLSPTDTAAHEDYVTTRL
Outline: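 Material: TRPC4beta and mu-opioid receptor HEK293 stable cells | Incubation: 45 min room-temperature Fluo4 loading, 110 s read | Detection: Kinetic Fluo4 calcium fluorescence | Measure: Integrated baseline-normalised fluorescence ratio, converted to per-well B score | Benchmarks: Low control buffer alone, high control maximal DAMGO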

Structure (SMILES)	B-score
COc1cccc(CNc2nc(C(F)(F)F)nc3ccccc23)c1	inactive
Cc1ccc(CNC(=O)Cc2cn(C)c3ccccc23)cc1	inactive
COC(=O)c1cc(N2CCNCC2)nc2ccccc12	87 (active)
CN(C)CCCN(C(=O)c1ccc(S(=O)(=O)N2CCCc3ccccc32)cc1)c1nc2ccc(F)cc2s1	197 (active)
COc1ccccc1/C=N/N1CCN(Cc2ccccc2Cl)CC1	inactive
O=S(=O)(NCCc1ccncc1)c1ccccc1	inactive
CCOc1ccc(OCc2ccc(C(=O)N(C)c3ccccc3)o2)cc1	inactive
COc1cccc(CNC(=O)CCC2CCCN(Cc3ccc(OC(F)F)cc3)C2)c1 (centres undefined)	inactive
O=c1c2cc(Br)ccc2nc(-c2cccc(Cl)c2)n1O	121 (active)
COc1ccc(-n2ncc3c(N4CCc5ccccc54)ncnc32)cc1	64 (active)
O=C(NCCc1ccccn1)c1ccc(COc2ccccc2)o1	120 (active)
CCOC(=O)C1CCCCN1Cc1ccc(OC)c(OC)c1OC (centres undefined)	inactive
COCCCNC(=O)CNC(=O)c1nn(-c2ccc(OC)cc2)c(=O)c2ccccc12	inactive
CCCn1c(C2CCCN2c2nc(-c3ccc(C)cc3)cs2)nc2cc(Cl)c(N3CCCCC3)cc21 (centres undefined)	inactive
Cc1ccc(-n2[nH]c(C)c(/C=N/N3C(=O)c4cccc5cccc(c45)C3=O)c2=O)cc1	131 (active)
COc1ccc(C(=O)NNC(=S)NC(=O)c2ccccc2)cc1	180 (active)
COc1ccc(-c2cc(=O)oc3cc(OC(C)C(=O)NCC4CCC(C(=O)O)CC4)ccc23)cc1 (centres undefined)	inactive
CN(C)CCN(C(=O)CN1C(=O)c2ccccc2C1=O)c1nc2cc3c(cc2s1)OCCO3	inactive
CC(C)N1CCC(NC(=O)Nc2ccccc2)CC1	inactive
COc1cccc(NC(C)=[N+](C)CCNS(=O)(=O)c2ccc(Cl)cc2)c1	inactive
O=C(NNC(=S)NCc1ccco1)C(c1ccccc1)c1ccccc1	inactive
O=C(CC(c1ccccc1)c1ccccc1)NCC(O)c1ccc([N+](=O)[O-])cc1 (centres undefined)	inactive

Structure (SMILES)	B-score
O=C(NC1CCN(S(=O)(=O)c2ccc(F)cc2)CC1)c1ccccc1	inactive
Cc1ccc(C(=O)NCC(=O)OCC(=O)NC2CCCCCCC2)cc1	inactive
COc1ccc(C(CNC(=O)c2ccc(S(=O)(=O)Nc3ccccc3F)cc2)N(C)C)cc1 (centres undefined)	inactive
CCN1C(=O)C(C(=O)NC(C)c2ccccc2)C2CC1(C)Oc1ccccc12 (centres undefined)	inactive
CC1CCCN(S(=O)(=O)c2ccc(C(=O)Nc3nnc(-c4ccncc4)o3)cc2)C1 (centres undefined)	inactive
Cc1cc(-c2ccc(C)c(S(=O)(=O)NC(C)Cc3ccco3)c2)on1 (centres undefined)	inactive
Cc1ccc(S(=O)(=O)NCCC(=O)NNC(=O)C2COc3ccccc3O2)cc1 (centres undefined)	inactive
O=S(=O)(Oc1ccccc1C(=S)N1CCOCC1)c1ccc(Cl)cc1	inactive
CO/N=C/c1cn(-c2ccc(Cl)cc2)nn1	inactive
CCn1cc(-c2cc(C(=O)O)on2)c(C)n1	inactive
CC1CCN(CC(=O)Nc2nccs2)CC1	inactive
NS(=O)(=O)c1ccc(CCNc2nc(C(F)(F)F)nc3ccccc23)cc1	inactive
CCc1ccccc1NC(=O)c1cc(-c2ccc3c(c2)OCO3)on1	inactive
CSc1ccc(S(=O)(=O)N2CCC(C(=O)NCCc3ccccc3)CC2)cc1	inactive
CC1(C)CC(CNCCC(c2ccc(F)cc2)c2ccco2)CCO1 (centres undefined)	inactive
COc1ccc(C[C@H]2CN3C(=NC[C@H]3C)N2CCNC(=O)CCC2CCCCC2)cc1	78 (active)
COc1ccc(CCN2C(=O)C(C)=C(C)C2=O)cc1OC	inactive
C=CCNC(=O)C12CC3CC(C1)CC(C(=O)NCC=C)(C3)C2	inactive
Cc1cc(C(=O)Nc2ccccc2N2CCOCC2)c2ccccc2n1	inactive
Cc1ccc(OCC(=O)NCCCNC(=O)c2ccco2)cc1C	inactive
CCOC(=O)c1cc(C)nc(S(C)(=O)=O)c1C#N	inactive
Cc1cc(NS(=O)(=O)c2ccc(NC(=O)C(C)Oc3cccc(C)c3C)cc2)nc(C)n1 (centres undefined)	inactive

Structure (SMILES)	B-score
CC(C)Oc1ccc(CCC(=O)NNC(=S)NCc2ccccc2)cc1	123 (active)
CN(C)C(CNC(=O)Cc1ccc([N+](=O)[O-])cc1)c1ccccc1 (centres undefined)	179 (active)
COc1ccc(Cl)cc1NC(=O)[C@@H]1CCCN1C(=O)c1cccs1	inactive
CCCC(=O)NC(C)C(c1cccs1)N1CCN(c2ccccc2)CC1 (centres undefined)	87 (active)
Clc1ccc(-c2cc(-c3ccccn3)on2)c(Cl)c1	inactive
CC1CC(C)CN(CCCNC(=O)c2csc3c2CCCCC3)C1 (centres undefined)	97 (active)
COCC(=O)Nc1ccc(Br)cc1	inactive
O=C(c1c(F)cccc1Cl)N1CCN(c2ccccn2)CC1	inactive
CCN(CC)c1ccc(NC(=O)CCc2nnc3ccc(N4CCCCC4)nn23)c(C)c1	inactive
CCCc1ccc(OCC(=O)NNC(=S)NC(=O)c2ccco2)cc1	66 (active)
S=c1nc(C23CC4CC(CC(C4)C2)C3)nc2sccn12	inactive
O=C(Nc1ccc2ccccc2c1)/C(=C/c1cccc(Br)c1)NC(=O)c1ccco1	inactive
COc1cccc(-c2nc(CS(=O)(=O)CC(=O)NCCc3ccc(OC)c(OC)c3)c(C)o2)c1	inactive
COc1cccc(NC(=O)CN2CCN(CC(=O)Nc3ccccc3Cl)CC2)c1	inactive
C/C=C(\C)C(=O)NCCN1C2=NC[C@H](Cc3ccc(O)cc3)N2C[C@@H]1Cc1ccc(OC)cc1	inactive
COC(=O)C(CC(=O)Nc1cc(C)ccc1C)Nc1ccccc1OC (centres undefined)	69 (active)
COc1ccc(Cl)cc1C(=O)NNC(=O)c1nc2nc(C)cc(C)n2n1	inactive
COc1ccc(C(=O)C2CCCN(Cc3cccn3-c3ccccn3)C2)c(C)c1 (centres undefined)	inactive
C#CCOc1ccc(/C=C2/C(=O)ON=C2C)cc1OCC	inactive
CC(c1cccnc1)N(CCN(C)C)C(=O)Nc1ccc(Cl)c(Cl)c1 (centres undefined)	62 (active)
CCN(c1ccccc1)S(=O)(=O)c1ccc2[nH]c(=O)[nH]c2c1	inactive
CNC(=O)COC(=O)c1cc(-c2ccc(OC)cc2)nc2ccccc12	inactive

Structure (SMILES)	B-score
COc1cc(CN2CCCC(C(=O)c3ccc(SC)cc3)C2)cc(Cl)c1O (centres undefined)	inactive
COc1ccc(CCN2C(=O)C3CC=C(C)CC3C2=O)cc1OC (centres undefined)	inactive
O=C(NCc1ccccc1)C1=C[C@@H](c2ccc(C(F)(F)F)cc2)C[C@@H](OCc2ccc(CO)cc2)O1	inactive
COc1cc(SC#N)ccc1N=Cc1c(C)[nH]n(-c2ccc(C)cc2)c1=O	inactive
CC1CCN(C(=O)C2CCN(S(=O)(=O)N3CCC4(CC3)OCCO4)CC2)CC1	inactive
CC(=O)NC1(c2ccc(F)cc2)CCN(C(=O)c2c(F)cccc2F)CC1	inactive
O=C(NCc1cccnc1)c1cnc2ccccc2n1	inactive
Cc1onc(-c2c(Cl)cccc2Cl)c1C(=O)NNC(=O)c1c(-c2c(Cl)cccc2Cl)noc1C	inactive
COc1ccc(Br)cc1CN(C)CC(=O)Nc1cc([N+](=O)[O-])ccc1OC	inactive
O=C(NNC(=S)NCc1ccccc1)c1ccc(OC(F)F)cc1	inactive
COc1ccc(-n2nc(C(=O)NCC(=O)Nc3cccc(C)n3)c3ccccc3c2=O)cc1	inactive
COc1ccc(-n2ncc3c(SCC(=O)NNC(C)=O)ncnc32)cc1	inactive
CC(=O)c1ccc(N2CCN(C(=O)CCc3ccccc3)CC2)cc1	inactive
OCCC1CN(Cc2ccccc2-c2ccco2)CCN1Cc1ccsc1 (centres undefined)	44 (active)
Cc1ccc(CCN2CC(C(=O)NCCc3ccccc3)CC2=O)cc1 (centres undefined)	inactive
OCCC#Cc1ccc(CN2CCN(Cc3ccsc3)C(CCO)C2)cc1 (centres undefined)	inactive
Cc1nc(/N=C(\N)NC(=O)NC2CCCCC2)nc2ccccc12	90 (active)
Cc1[nH]n(-c2cccc(Cl)c2)c(=O)c1/C=N/n1c(C)nc2ccccc2c1=O	inactive
COC(=O)[C@H]1Cc2cnoc2C[C@]1(C)C(=O)O	inactive
CCOC(=O)c1ccccc1NC(=O)c1c(N)n(C)c(=O)[nH]c1=O	inactive
CCCn1c(CCNc2nc(-c3ccc(OC)cc3)cs2)nc2ccccc21	inactive
COc1ccccc1N(CC(=O)N1CCCCC1)S(=O)(=O)c1ccccc1	56 (active)

Structure (SMILES)	B-score
CNc1[nH]ncc1[N+](=O)[O-]	inactive
CCCCN(CC)CCCNC(=O)CS(=O)(=O)Cc1nc(-c2cccc(OC)c2)oc1C	56 (active)
O=C(NCc1ccccc1Cl)c1csc2c1CCCCC2	inactive
CCOC(=O)c1ccc(NC(=O)c2c(NCc3ccccc3)[nH]c(=O)[nH]c2=O)cc1	inactive
CN(Cc1ccco1)S(=O)(=O)c1nnc(NC(=O)c2ccccc2)s1	inactive
COc1ccc(C(=O)NNC(=S)NC(=O)c2ccccc2[N+](=O)[O-])cc1	inactive
COc1ccc2c(c1)SC(C)CC2=O (centres undefined)	inactive
COc1ccc(N2CCN(C(=O)c3cccs3)CC2)cc1	inactive
CC(=O)c1ccc(N2CCN(CC(O)c3ccccc3)CC2)cc1 (centres undefined)	63 (active)
CCCOC1CCCN(Cc2cn(C)nc2-c2ccccc2F)C1 (centres undefined)	inactive
O=C(NCc1ccccc1)C1=C[C@H](C2CC2)C[C@H](OCc2ccc(CO)cc2)O1	inactive
COc1cccc(/C=N/NC(=O)C(=O)N2CCCC2)c1	inactive
CC(C)Sc1ncnc2c1cnn2-c1ccccc1	inactive
COc1ccc(/C=N/N(C)C2=NS(=O)(=O)c3ccccc32)cc1OC	inactive
CC1=C/C(=N\OS(=O)(=O)c2ccccc2)C=CC1=O	inactive
CCC1CCCCN1CCCNC(=O)c1cc2c(Cl)nc3ccccc3c2s1 (centres undefined)	inactive
CC(C)C(=O)Nc1cccc(NC(=S)NC(=O)C(c2ccccc2)c2ccccc2)c1	inactive
NC(=O)CSc1nnc(NC(=O)c2ccc3ccccc3c2)s1	inactive
Cc1ccc(CN2CCN(c3ccccc3Cl)CC2)o1	inactive
S=C(Nc1ccc(Br)cc1)NC1CCN(Cc2ccccc2)CC1	inactive
COC(=O)C1CCN(C(=O)NC2CC(=O)N(c3ccc4c(c3)OCCO4)C2)CC1 (centres undefined)	inactive

Reference: PubChem BioAssay AID2237 (Johns Hopkins Ion Channel Center, 2010)
